Hits are enriched below; roughly 1.5% of the tested compounds scored in any of these assays.
ABCB1 block: inhibitors of human ABCB1 transporter, ABCG2 counter-screen; P08183; CCRF-Adr cells, JC-1 efflux, flow cytometry; inhibition, % at 6.6 µM; 190,000 tested, 0.067% active; AID 1326; in the data active = inhibition above about 40%;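 also: higher value means more JC-1 retained so stronger ABCB1 efflux block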
RBBP9 inhibitor: blocks human serine hydrolase RBBP9; O75884; recombinant RBBP9, FP-Rh probe fluorescence polarization; inhibition, % at 7.94 µM; 220,000 tested, 0.2% active; AID 1515;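 active = inhibition above the campaign mean of all tested compounds plus 3 SD, cut at about 14% in these data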
Target sequence (O75884 whole entry, looked up): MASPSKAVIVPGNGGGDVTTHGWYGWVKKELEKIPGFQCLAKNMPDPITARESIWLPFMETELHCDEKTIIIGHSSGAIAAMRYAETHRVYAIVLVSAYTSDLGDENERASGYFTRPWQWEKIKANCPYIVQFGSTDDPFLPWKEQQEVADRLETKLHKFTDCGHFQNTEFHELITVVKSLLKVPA
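Controls: DMSO-treated enzyme wells and wells lacking RBBP9 | Material: RBBP9 protein | Technique: Fluorescence polarization | Replication: Single well per compound, no replicates | Buffer or medium: Tris-NaCl-Pluronic buffer, pH 8.0 | Timing: 30 min compound preincubation, 45 min probe labeling, 25 °C | Read-out basis: Percent inhibition from mP, scaled between DMSO and no-protein wells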
EP2 antag: blocks the human prostaglandin E2 receptor EP2 | inhibition, % at 25 µM | P43116 | C6 glioma cells expressing human EP2, cAMP TR-FRET; cells stimulated with saturating PGE2 | AID 1422 | 260,000 tested, 0.52% active;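 active = percent inhibition above 40 after rounding to a whole number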;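 also: rat C6 glioma host cells with rolipram phosphodiesterase inhibitor present; the protocol text gives 20 µM as final concentration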
Target sequence (P43116 whole entry, looked up): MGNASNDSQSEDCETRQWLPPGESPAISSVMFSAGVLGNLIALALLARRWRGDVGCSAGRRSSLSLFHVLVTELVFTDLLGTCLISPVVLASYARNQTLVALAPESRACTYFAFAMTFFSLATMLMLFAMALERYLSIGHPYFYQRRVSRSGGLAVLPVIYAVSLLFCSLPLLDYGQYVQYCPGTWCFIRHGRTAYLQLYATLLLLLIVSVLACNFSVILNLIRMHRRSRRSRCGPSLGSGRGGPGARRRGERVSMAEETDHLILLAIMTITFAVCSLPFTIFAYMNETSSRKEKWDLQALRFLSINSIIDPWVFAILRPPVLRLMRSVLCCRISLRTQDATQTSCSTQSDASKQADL
ABCG2 inh: inhibitors of human ABCG2 transporter, ABCB1 counter-screen; AID 1325; 190,000 tested, 0.1% active; Q9UNQ0; inhibition, % at 6.6 µM; IgMXP3 cells, JC-1 efflux, flow cytometry;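 active = inhibition above 80%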
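Test system: IgMXP3 (ABCG2) plus far-red-tagged CCRF-Adr (ABCB1) cells / Amount: 3 million cells/mL in well / Reagent: JC-1 transporter substrate / Timing: 10 min compound exposure, 25 °C / Signal: flow cytometry, 530 nm JC-1 signal / Read-out: percent efflux inhibition, scaled nicardipine 100% to DMSO 0% / Benchmarks: nicardipine as high control, DMSO as low control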
EP2 modulator: modulators of human EP2 prostaglandin E2 receptor; P43116; EP2-expressing cells, cAMP HTRF FRET, PGE2 co-stimulation; induction, % at 25 µM; 260,000 tested, 0.83% active;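 active = compounds whose cAMP rise, as percent of the full-agonist control response, exceeds 60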;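 also: rat C6 glioma line stably carrying human EP2 under a CMV promoter; the protocol text gives 20 µM as final concentration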
EP2 cAMP induct: EP2 receptor cAMP induction, counter-screens negative; C6 glioma EP2 cells, cAMP HTRF induction; plus low (about EC15) PGE2 agonist; calls only at 20 µM (by protocol); shares compounds with EP2 modulator; AID 1080; 1,300 tested, 47% active;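 active = cAMP induction above 50% in the main assay while under 30% in all four parallel counter assays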;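 also: rat C6 glioma cells stably expressing human EP2 receptor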
Large screens that a line does not name were inactive (follow-up assays come after a bar, where shown).

Cc1cccc2cc(CN(CCc3ccccc3)C(=O)C3CC3)c3nnnn3c12	none (no result: ABCB1 block, RBBP9 inhibitor, ABCG2 inh)
Cc1ccc(-c2nnc(N3CCC(C)CC3)c3ccccc23)cc1	EP2 modulator 74 | EP2 cAMP induct inactive
Cc1nc2ccccc2n1C1CCN(CC(=O)Nc2ccccc2)CC1	none (no result: ABCB1 block, RBBP9 inhibitor, ABCG2 inh)
COC(=O)c1c(NC(=O)CSc2nnc(-c3ccco3)n2Cc2ccccc2)sc(C)c1C	none | EP2 cAMP induct inactive
O=C(Nc1ccc(C(O)CN2CCC(O)(c3ccc(F)cc3)CC2)cc1)C1CC1 (configuration not stated)	none (no result: ABCB1 block, RBBP9 inhibitor, ABCG2 inh)
Cc1ccc(S(=O)(=O)N2c3ccccc3OCC2C(C)(C)C)cc1 (configuration not stated)	EP2 modulator 88.5 | EP2 cAMP induct active
CCOc1nc(C)cc(C)c1S(=O)(=O)c1ccc(Cl)cc1	EP2 modulator 81 | EP2 cAMP induct active
Cc1cc(O)c(C=O)c2c1C(=O)Oc1c(C)c(O)c3c(c1O2)C(O)OC3=O (configuration not stated)	none (no result: ABCB1 block, RBBP9 inhibitor, ABCG2 inh) | EP2 cAMP induct inactive
CCOC(=O)C1=C(C)OC(N)=C(C#N)C1c1ccsc1 (configuration not stated)	none
COc1ccc(N2C(=O)N(Cc3ccc(C)cc3)c3ccccc3S2(=O)=O)cc1	EP2 modulator 79 | EP2 cAMP induct active
COc1ccc(Cl)cc1NC(=O)COC(=O)c1ccccn1	none (no result: ABCB1 block, RBBP9 inhibitor, ABCG2 inh)
COc1ccc(C2NC(=O)NC(C)=C2C(=O)Nc2cc(Cl)ccc2OC)c(OC)c1 (configuration not stated)	none (no result: ABCB1 block, RBBP9 inhibitor, ABCG2 inh)
Cc1sc2nc(SCC(N)=O)n(CCc3ccccc3)c(=O)c2c1C	none (no result: ABCB1 block, RBBP9 inhibitor, ABCG2 inh)
Cc1ccc2c(c1)N(S(=O)(=O)c1ccc(F)cc1)C(C(C)(C)C)CO2 (configuration not stated)	EP2 modulator 77.2 | EP2 cAMP induct active
CCOc1ccc(CCNC(=O)c2cc3c(C)nccc3[nH]c2=O)cc1OCC	none
COc1ccc2c(c1)cc(C)c1nn(CC(=O)N3CCCC3)c(=O)n12	none (no result: ABCB1 block, RBBP9 inhibitor, ABCG2 inh)
O=S1(=O)N=C(N(CCO)/N=C/C=C/c2ccccc2)c2ccccc21	EP2 modulator 72 | EP2 cAMP induct active
COC(=O)C1C(c2ccccc2)C(C(=O)OCc2ccco2)C1c1ccccc1 (configuration not stated)	EP2 modulator 68 | EP2 cAMP induct inactive
CCOC(=O)c1c(NC(=O)CSC(=S)N(C)C)sc(C)c1C	EP2 modulator 66 | EP2 cAMP induct active
N#Cc1c(-c2ccco2)nc(SCC(=O)Nc2cccc(Cl)c2)[nH]c1=O	EP2 modulator 64 | EP2 cAMP induct inactive
O=C(O)CCSc1ccc2ccccc2n1	EP2 modulator 79.6 | EP2 cAMP induct inactive
Cc1ccc(NC(=S)N(Cc2cccnc2)Cc2cc3cc(C)cc(C)c3[nH]c2=O)cc1	none (no result: ABCB1 block, RBBP9 inhibitor, ABCG2 inh)
CCn1c(COc2ccc(Br)cc2)nnc1SCC(=O)N1CCCc2ccccc21	none (no result: ABCB1 block, RBBP9 inhibitor, ABCG2 inh)
O=c1[nH]c(NCCO)nc2c1C1(CCCCC1)Cc1ccccc1-2	none
C/C(CCC(C)C)=N\NC(=S)NCc1ccccc1	EP2 modulator 66.3 | EP2 cAMP induct active
CCOc1cc(/C=N/NC(N)=O)ccc1OC(=O)c1ccc(C)cc1	EP2 modulator 66 (no result: EP2 antag) | EP2 cAMP induct inactive
CCOc1ccccc1C(=O)Nc1ccsc1C(=O)OC	EP2 modulator 81 | EP2 cAMP induct active
Cc1nccc2[nH]c(=O)c(C(=O)NC3CCCCC3C)cc12 (configuration not stated)	EP2 modulator 74 | EP2 cAMP induct inactive
CCCCOc1ccccc1NC(=O)c1scc2c1OCCO2	EP2 modulator 87.2 | EP2 cAMP induct active
COC(=O)c1ccc(-n2nc(C(F)(F)F)c3c2-c2ccoc2CC3)cc1	EP2 modulator 72.1 | EP2 cAMP induct inactive
CCOC(=O)C1=C(C)N(C)C(C)=C(C(=O)OCC)C1c1ccc(Cl)cc1	none
Cc1cc(=O)[nH]c(SCC(=O)N2CCC(C(N)=O)CC2)n1	none
Cn1c(CNc2ccc(F)cc2)nnc1SCC(=O)NNC(=O)Cc1ccccc1	none | EP2 cAMP induct inactive
CSc1nc(Sc2ccccc2Cl)c2ccccc2n1	EP2 modulator 67 | EP2 cAMP induct inactive
O=S1(=O)N=C(N/N=C/C=C/c2ccccc2)c2ccccc21	none
Cc1c(Cl)cccc1NC(=O)CSc1ncc(C#N)c(N)n1	none (no result: ABCB1 block, RBBP9 inhibitor, ABCG2 inh)

Source: PubChem BioAssay (several laboratories)
